Measured values reported in paper PMC3425077 (Indian Journal of Pharmaceutical Sciences, 2011).

Experiments:
Assay type in all cases: in vivo
[1] = tested on: carrageenan induced rat paw edema; assay: Carrageenan induced rat paw edema method; details: dose mg/Kg b.w.: Std (Aspirin) 200, 4a-4d 100, 4e 200, 4f 75
Method in brief: (§1)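 Animals given test compound or standard were compared with a control group of animals. Significance of the differences between treatment and control was assessed by Student's t test.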

[2] = tested on: adrenal gland weight; assay: Adrenal weight change method; details: suppression of adrenal gland weight; dose mg/Kg b.w.: Std (Aspirin) 200, 4a-4d 100, 4e 200, 4f 75
Method in brief: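 Adrenal weight change was one of the anti-inflammatory methods. Treated groups were compared with a control group of animals by Student's t test and marked significant or non-significant.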

[3] = tested on: ulcers; assay: Ulcerogenic activity, arbitrary scoring of ulcer severity; details: dose mg/Kg b.w.: Std (Aspirin) 200, 4a-4d 100, 4e 200, 4f 75
[4] = tested on: radiant heat induced rat tail flick; assay: Radiant heat induced rat tail flick method; details: dose mg/Kg b.w.: Std (Aspirin) 200, 4a-4d 100, 4e 200, 4f 75
Method in brief: as §1

CC(=O)Oc1ccccc1C(=O)O [Aspirin]
Antiinflammatory activity Percentage inhibition Carrageenan method 1 h ([1]; after 1 h): 54.84%
Antiinflammatory activity Percentage inhibition Carrageenan method 3 h ([1]; after 3 h): 55.05%
Antiinflammatory activity Percentage inhibition Carrageenan method 5 h ([1]; after 5 h): 73.81%
Antiinflammatory activity Percentage inhibition Adrenal weight method [2]: 50.13%
Ulcer index [3]: 43.33
Analgesic activity percent protection Rat tail flicK method [4]: 49.39%
